According to ChEMBL document CHEMBL5385967, “Nitrogen-containing andrographolide derivatives with multidrug resistance reversal effects in cancer cells” (RSC Med Chem, 2024):

Assays:
L5178Y [1] = assay: Antiproliferative activity against mouse L5178Y cells assessed as reduction in cell viability incubated for 72 hrs by MTT assay; assay type: functional, cell-based
Outline: (§1)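 Parental L5178Y or human ABCB1-transfected L5178Y MDR subline kept under 60 ng mL−1 colchicine selection; McCoy's 5A, 10% heat-inactivated horse serum, 37 °C. 6 × 10^3 cells/well exposed to 2-fold serial dilutions from 100 μM for 72 h. MTT 4 h, SDS overnight, OD 540/630 nm. Triplicate; IC50 from curve fitting, mean ± SD.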

L5178Y [2] = assay: Reversal of multidrug resistance in multidrug resistant mouse L5178Y cells transfected with human ABCB1 assessed as reduction in cell viability incubated for 72 hrs by MTT assay; assay type: functional, cell-based; outline: as §1
[3] = Resistance ratio of IC50 for antiproliferative activity against multidrug resistant mouse L5178Y cells transfected with human ABCB1 to IC50 for antiproliferative activity against mouse L5178Y cells; assay type: functional
Outline: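 RR = IC50(MDR)/IC50(PAR), IC50s from the 72 h MTT assay: 2-fold dilutions from 100 μM, 6 × 10^3 cells/well, triplicate. Collateral sensitivity taken as RR < 0.5; RR < 1 counted as selectivity toward resistant cells.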

[4] = biological target: T1, ATP-dependent translocase ABCB1 (Homo sapiens, UniProt P08183); assay: Modulation of human P-gp transfected in mouse L5178Y cells assessed as change in Rhodamine-123 efflux by measuring fluorescence activity ratio at 2 uM pretreated for 10 mins followed by Rhodamine-123 challenge for 20 mins by flow cytometry relative to parental mouse L5178Y cells; assay type: cell-based; details: 0.5 h, time 30 min
T1 sequence (P08183 whole entry): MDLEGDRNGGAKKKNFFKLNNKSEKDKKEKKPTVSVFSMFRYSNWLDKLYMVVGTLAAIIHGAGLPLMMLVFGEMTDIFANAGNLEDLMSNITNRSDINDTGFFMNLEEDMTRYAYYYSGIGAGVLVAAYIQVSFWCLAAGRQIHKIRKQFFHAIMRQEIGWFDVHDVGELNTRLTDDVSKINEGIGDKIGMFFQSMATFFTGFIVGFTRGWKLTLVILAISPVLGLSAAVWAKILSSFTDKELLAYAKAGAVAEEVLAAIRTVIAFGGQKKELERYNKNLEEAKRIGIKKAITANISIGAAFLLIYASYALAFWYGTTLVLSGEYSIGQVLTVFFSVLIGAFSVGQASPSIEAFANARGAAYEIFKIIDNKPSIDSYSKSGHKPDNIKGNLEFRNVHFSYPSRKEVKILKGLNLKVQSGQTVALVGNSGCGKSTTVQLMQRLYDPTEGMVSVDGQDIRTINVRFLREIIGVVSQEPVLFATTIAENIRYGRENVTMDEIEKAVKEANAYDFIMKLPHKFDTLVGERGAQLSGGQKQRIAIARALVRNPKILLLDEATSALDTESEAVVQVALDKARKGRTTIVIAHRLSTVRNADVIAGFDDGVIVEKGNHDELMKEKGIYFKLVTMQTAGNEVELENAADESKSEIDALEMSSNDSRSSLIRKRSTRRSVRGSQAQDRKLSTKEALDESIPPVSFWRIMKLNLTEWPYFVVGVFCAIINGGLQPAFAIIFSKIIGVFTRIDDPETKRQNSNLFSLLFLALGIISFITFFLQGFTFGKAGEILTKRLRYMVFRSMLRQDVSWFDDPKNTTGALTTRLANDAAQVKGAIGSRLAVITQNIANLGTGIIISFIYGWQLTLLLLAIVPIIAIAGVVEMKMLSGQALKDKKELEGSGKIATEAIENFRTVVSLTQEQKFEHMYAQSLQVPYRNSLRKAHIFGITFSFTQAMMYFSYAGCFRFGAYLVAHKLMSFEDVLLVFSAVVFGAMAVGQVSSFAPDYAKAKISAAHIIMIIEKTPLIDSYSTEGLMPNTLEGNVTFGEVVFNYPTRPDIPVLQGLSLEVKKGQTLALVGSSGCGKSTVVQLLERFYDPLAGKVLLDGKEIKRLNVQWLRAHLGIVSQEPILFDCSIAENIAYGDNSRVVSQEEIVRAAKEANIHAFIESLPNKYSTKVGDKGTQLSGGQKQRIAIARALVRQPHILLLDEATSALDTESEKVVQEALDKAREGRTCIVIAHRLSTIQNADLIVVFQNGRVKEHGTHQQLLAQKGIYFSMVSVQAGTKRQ
Outline: (§2)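 PAR and MDR cells at 2 × 10^6 cells/mL in serum-free McCoy's 5A. Compound given 10 min at room temperature, then rhodamine-123 (5.2 μM final) for 20 min at 37 °C. Washed twice, resuspended in PBS, mean FL-1 read by flow cytometry. FAR = (MDR treated/untreated)/(PAR treated/untreated). Verapamil 20 μM positive control, DMSO 2% solvent control.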

[5] = biological target: T1, ATP-dependent translocase ABCB1; assay: Modulation of human P-gp transfected in mouse L5178Y cells assessed as change in Rhodamine-123 efflux by measuring fluorescence activity ratio at 0.2 uM pretreated for 10 mins followed by Rhodamine-123 challenge for 20 mins by flow cytometry relative to parental mouse L5178Y cells; assay type: cell-based; details: 0.5 h, time 30 min; outline: as §2
L5178Y [6] = assay: Synergistic antiproliferative activity against multidrug resistant mouse L5178Y cells transfected with human ABCB1 assessed as combination index incubated for 72 hrs in presence of doxorubicin by MTT assay; assay type: functional
Outline: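 Checkerboard in MDR cells, 6 × 10^3 cells/well. Doxorubicin in serial dilutions from 8.6 μM, crossed with modifier dilutions whose start level was set from its IC50. 72 h at 37 °C under CO2, growth read by MTT. Curves fitted by the median-effect equation; CI reported at 50% inhibition, mean ± SD.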

[7] = biological target: T1, ATP-dependent translocase ABCB1; assay: Modulation of human P-gp transfected in mouse L5178Y cells assessed as change in Rhodamine-123 efflux by measuring fluorescence activity ratio at 20 uM pretreated for 10 mins followed by Rhodamine-123 challenge for 20 mins by flow cytometry relative to parental mouse L5178Y cells; assay type: cell-based; details: 0.5 h, time 30 min

Row | Ratio [4] | Ratio [5] | Ratio [7] | SMILES | IC50 (L5178Y [1]) [µM] | IC50 (L5178Y [2]) [µM] | Ratio [3] | CI (L5178Y [6])
1 | 0.48 | 0.48 | – | C=C1CC[C@@H]2[C@](C)(COC(C)=O)[C@H](OC(C)=O)CC[C@@]2(C)[C@@H]1C[C@H](NNC(=O)c1ccc(N)cc1)C1=CCOC1=O | 12.3 | 5.47 | 0.44 | <1
2 | 58.18 | – | 61.3 | C=C1CC[C@@H]2[C@](C)(COC(C)=O)[C@H](OC(C)=O)CC[C@@]2(C)[C@@H]1C[C@H](NNC(=S)N(C)C)C1=CCOC1=O | 29.1 | 40.9 | 1.4 | –
3 | 1.2 | – | 43.52 | C=C1CC[C@@H]2[C@](C)(COC(C)=O)[C@H](OC(C)=O)CC[C@@]2(C)[C@@H]1C[C@H](NNC(=S)NC(C)(C)C)C1=CCOC1=O | 60.1 | 54.2 | 0.9 | –
4 | 14.29 | – | 33.46 | C=C1CC[C@@H]2[C@](C)(COC(C)=O)[C@H](OC(C)=O)CC[C@@]2(C)[C@@H]1C[C@H](NNC(=S)Nc1cccc2ccccc12)C1=CCOC1=O | 52.9 | 51.3 | 0.97 | –
5 | 18.86 | – | 60.26 | C=C1CC[C@@H]2[C@](C)(COC(C)=O)[C@H](OC(C)=O)CC[C@@]2(C)[C@@H]1C[C@H](NNC(=S)Nc1ccc(C)cc1)C1=CCOC1=O | 36.1 | 47.4 | 1.31 | –
6 | 1.27 | – | 31.12 | C=C1CC[C@@H]2[C@](C)(COC(C)=O)[C@H](OC(C)=O)CC[C@@]2(C)[C@@H]1C[C@H](NNC(=S)NCc1ccco1)C1=CCOC1=O | 50.1 | 71.5 | 1.43 | –
7 | 3.36 | 1.56 | – | C=C1CC[C@@H]2[C@](C)(COC(C)=O)[C@H](OC(C)=O)CC[C@@]2(C)[C@@H]1C[C@H](NNC(=O)c1ccc(Cl)cc1)C1=CCOC1=O | 14.2 | 9.04 | 0.64 | <1
8 | 1.71 | – | 57.14 | C=C1CC[C@@H]2[C@](C)(COC(C)=O)[C@H](OC(C)=O)CC[C@@]2(C)[C@@H]1C[C@H](NNC(=S)NCc1ccccc1)C1=CCOC1=O | 66.9 | 67.6 | 1.01 | –
9 | 0.32 | 0.49 | – | C=C1CC[C@@H]2[C@](C)(COC(C)=O)[C@H](OC(C)=O)CC[C@@]2(C)[C@@H]1C[C@H](NNC(=O)c1cccnc1)C1=CCOC1=O | 12.5 | 11.8 | 0.94 | <1
10 | 16.12 | 2.34 | – | C=C1CC[C@@H]2[C@](C)(COC(C)=O)[C@H](OC(C)=O)CC[C@@]2(C)[C@@H]1C[C@H](NNc1ccc(Br)cn1)C1=CCOC1=O | 20.6 | 12 | 0.58 | 0.21
11 | 1.21 | – | 64.99 | C=C1CC[C@@H]2[C@](C)(COC(C)=O)[C@H](OC(C)=O)CC[C@@]2(C)[C@@H]1C[C@H](NNC(=O)OCc1ccc(OC)cc1)C1=CCOC1=O | 17.7 | 23.4 | 1.32 | <1
12 | 2.27 | 0.37 | – | C=C1CC[C@@H]2[C@](C)(COC(C)=O)[C@H](OC(C)=O)CC[C@@]2(C)[C@@H]1C[C@H](NNC(=O)c1ccc(C(F)(F)F)cc1)C1=CCOC1=O | 6.74 | 11.8 | 1.75 | <1
13 | 1.06 | – | 37.12 | C=C1CC[C@@H]2[C@](C)(COC(C)=O)[C@H](OC(C)=O)CC[C@@]2(C)[C@@H]1C[C@H](NNC(=S)Nc1ccccc1C)C1=CCOC1=O | 56.9 | 81 | 1.42 | –
14 | 1.95 | – | 38.65 | C=C1CC[C@@H]2[C@](C)(COC(C)=O)[C@H](OC(C)=O)CC[C@@]2(C)[C@@H]1C/C=C1/C(=O)OC[C@H]1OC(C)=O | 13.3 | 19.2 | 1.45 | –
15 | 18.13 | – | 64.94 | C=C1CC[C@@H]2[C@](C)(COC(C)=O)[C@H](OC(C)=O)CC[C@@]2(C)[C@@H]1C[C@H](NNC(=S)NC1CCCCC1)C1=CCOC1=O | 75.7 | 67.4 | 0.89 | –
16 | – | – | – | COc1cccc2c1C(=O)c1c(O)c3c(c(O)c1C2=O)C[C@@](O)(C(=O)CO)C[C@@H]3O[C@H]1C[C@H](N)[C@H](O)[C@H](C)O1 [DOXORUBICIN] | 0.07 | 6.82 | 95.43 | –
17 | 0.96 | – | 0.82 | C=C1CC[C@@H]2[C@](C)(CO)[C@H](O)CC[C@@]2(C)[C@@H]1C/C=C1/C(=O)OC[C@H]1O [ANDROGRAPHOLIDE] | 14.5 | 15 | 1.03 | <1
18 | 61.3 | – | 79.48 | C=C1CC[C@@H]2[C@](C)(COC(C)=O)[C@H](OC(C)=O)CC[C@@]2(C)[C@@H]1C[C@H](NNC(=S)Nc1ccc(CC)cc1)C1=CCOC1=O | 38.9 | > 100 | – | –
19 | 7.9 | – | 55.07 | C=C1CC[C@@H]2[C@](C)(COC(C)=O)[C@H](OC(C)=O)CC[C@@]2(C)[C@@H]1C[C@H](NNC(=S)Nc1ccccc1)C1=CCOC1=O | 51.7 | > 100 | – | –
20 | 5.19 | 1.63 | – | C=C1CC[C@@H]2[C@](C)(COC(C)=O)[C@H](OC(C)=O)CC[C@@]2(C)[C@@H]1C[C@@H](NNC(=O)c1ccc(C(F)(F)F)cc1)C1=CCOC1=O | 14.2 | 15.3 | 1.08 | <1
21 | 4.28 | 2.32 | – | C=C1CC[C@@H]2[C@](C)(COC(C)=O)[C@H](OC(C)=O)CC[C@@]2(C)[C@@H]1C[C@H](NNC(=O)c1ccco1)C1=CCOC1=O | 11.1 | 15.3 | 1.38 | <1
22 | 1.89 | 0.54 | – | C=C1CC[C@@H]2[C@](C)(COC(C)=O)[C@H](OC(C)=O)CC[C@@]2(C)[C@@H]1C[C@H](NNC(=O)c1cccs1)C1=CCOC1=O | 15.5 | 15 | 0.96 | <1
23 | 0.88 | – | 41.85 | C=C1CC[C@@H]2[C@](C)(COC(C)=O)[C@H](OC(C)=O)CC[C@@]2(C)[C@@H]1C[C@H](NNC(=S)NC)C1=CCOC1=O | 44.4 | 51.3 | 1.16 | –
24 | 1.03 | – | 79.33 | C=C1CC[C@@H]2[C@](C)(COC(C)=O)[C@H](OC(C)=O)CC[C@@]2(C)[C@@H]1C[C@H](NNC(=S)Nc1ccccc1F)C1=CCOC1=O | 52.6 | 70 | 1.33 | –
25 | 27.27 | – | 51.95 | C=C1CC[C@@H]2[C@](C)(COC(C)=O)[C@H](OC(C)=O)CC[C@@]2(C)[C@@H]1C[C@H](NNC(=S)Nc1ccc([N+](=O)[O-])cc1)C1=CCOC1=O | 16.1 | 54.8 | 3.4 | –
26 | 1.37 | – | 50.23 | C=C1CC[C@@H]2[C@](C)(COC(C)=O)[C@H](OC(C)=O)CC[C@@]2(C)[C@@H]1C[C@H](NNC(=S)NCCN1CCOCC1)C1=CCOC1=O | 61.5 | 58.7 | 0.96 | –
